According to ChEMBL document CHEMBL1145796, “Neuromuscular blocking activity and therapeutic potential of mixed-tetrahydroisoquinolinium halofumarates and halosuccinates in rhesus monkeys” (2003):

Legend:
[1] = Time from injection to 95% recovery of the twitch response at the ED95 dose in male Rhesus monkey.; type: functional, Cercopithecidae
Method in brief: (§1)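 Anesthetized, ventilated male rhesus monkeys received sequential iv bolus doses with extensor digitorum twitch recorded. Onset is injection to peak twitch inhibition. Duration is injection to 95% twitch recovery. Values at the ED95 were read from plots of onset or duration vs dose. Means ± SE across animals.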

[2] = Dose required for 41% suppression of the twitch response at the extensor digitorum in male Rhesus monkey; type: functional; conditions: Cercopithecidae
Method in brief: (§2)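 Adult male rhesus monkeys (8–15 kg) under ketamine (5 mg/kg i.m.) and pentobarbital (2–5 mg/kg iv) induction, then N2O 60%/O2 40%/halothane 0.5–1%, ventilated, core temperature 37–38 °C. Twitch of extensor digitorum was recorded after ≥20 min stable baseline. Sequential iv bolus doses from 0.03 to 6.4 mg/kg. Per-animal ED95 came from log-probability regression of dose vs % block. Other lines give the single dose tested with its % block.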

[3] = Time from injection to peak inhibition of twitch response at the ED95 dose in male Rhesus monkey.; type: functional, Cercopithecidae; method in brief: as §1
[4] = Dose required for 95% suppression of the twitch response at the extensor digitorum in male Rhesus monkey.; type: functional, Cercopithecidae; conditions: Cercopithecidae; read-out: ED95; method in brief: as §2
[5] = Selectivity index is changes in heart rate(cv dose) to the suppression of twitch response (ED95) in male Rhesus monkey; type: functional, Cercopithecidae
Method in brief: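 Same anesthetized male rhesus preparation, with blood pressure, heart rate and EKG recorded alongside twitch during sequential iv doses up to 6.4 mg/kg. Cardiovascular threshold dose is the dose giving ≥10% change in heart rate or mean arterial pressure. Index = mean threshold dose / mean ED95 (extensor digitorum).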

[6] = Dose required for 93% suppression of the twitch response at the extensor digitorum in male Rhesus monkey; type: functional; conditions: Cercopithecidae; method in brief: as §2
[7] = Dose required for 80% suppression of the twitch response at the extensor digitorum in male Rhesus monkey; type: functional; conditions: Cercopithecidae; method in brief: as §2
[8] = Time from injection to peak inhibition of twitch response at a dose of 0.2 mg/kg in male Rhesus monkey was evaluated; type: functional, Cercopithecidae
Method in brief: (§3)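 Single iv bolus of 0.2 or 0.4 mg/kg in anesthetized, ventilated male rhesus monkeys, with extensor digitorum twitch recorded. Onset taken from injection to peak twitch inhibition at the given dose. Means ± SE, N = number of animals.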

[9] = Time from injection to peak inhibition of twitch response at a dose of 0.4 mg/kg in male Rhesus monkey was evaluated; type: functional, Cercopithecidae; method in brief: as §3
[10] = Time from injection to 95% recovery of twitch response at a dose of 0.2 mg/kg in male Rhesus monkey was evaluated
[11] = Time from injection to 95% recovery of twitch response at a dose of 0.4 mg/kg in male Rhesus monkey was evaluated
[12] = Dose required for 91% suppression of the twitch response at the extensor digitorum in male Rhesus monkey; type: functional; conditions: Cercopithecidae; method in brief: as §2
[13] = Dose required for 100% suppression of the twitch response at the extensor digitorum in male Rhesus monkey; type: functional; conditions: Cercopithecidae; method in brief: as §2

| Structure (SMILES) | Duration [1] | Onset [3] | ED95 [4] | Selectivity index [5] | other results |
| --- | --- | --- | --- | --- | --- |
| COc1cc2c(cc1OC)[C@H](c1cc(OC)c(OC)c(OC)c1)[N@@+](C)(CCCOC(=O)/C(Cl)=C/C(=O)OCCC[N@+]1(C)CCc3cc(OC)c(OC)c(OC)c3[C@H]1Cc1cc(OC)c(OC)c(OC)c1)CC2.COc1cc2c(cc1OC)[C@H](c1cc(OC)c(OC)c(OC)c1)[N@@+](C)(CCCOC(=O)/C=C(\Cl)C(=O)OCCC[N@+]1(C)CCc3cc(OC)c(OC)c(OC)c3[C@H]1Cc1cc(OC)c(OC)c(OC)c1)CC2.[Cl-].[Cl-].[Cl-].[Cl-] | 6.5 min | 145 s |  |  | ED95 [2]: 0.05 mg/kg |
| COc1cc2c(cc1OC)C(c1cc(OC)c(OC)c(OC)c1)[N@+](C)(CCCOC(=O)/C=C/C(=O)OCCC[N@+]1(C)CCc3cc(OC)c(OC)cc3[C@H]1c1cc(OC)c(OC)c(OC)c1)CC2.[Cl-].[Cl-] (stereo partly specified) | 25.5 min | 114 s | 1.55 mg/kg | 0.65 |  |
| COc1cc(C2c3c(cc(OC)c(OC)c3OC)CC[N@@+]2(C)CCCOC(=O)/C(Cl)=C/C(=O)OCCC[N@+]2(C)CCc3cc(OC)c(OC)c(OC)c3[C@H]2c2cc(OC)c(OC)c(OC)c2)cc(OC)c1OC.[Cl-].[Cl-] (stereo partly specified) | 3.6 min | 45 s |  | 1 | ED95 [6]: 2 mg/kg |
| COc1cc2c(cc1OC)[C@H](c1cc(OC)c(OC)c(OC)c1)[N@@+](C)(CCCOC(=O)CCCCCC(=O)OCCC[N@+]1(C)CCc3cc(OC)c(OC)cc3[C@H]1Cc1cc(OC)c(OC)c(OC)c1)CC2.[Cl-].[Cl-] | 7.1 min | 40 s |  |  | ED95 [7]: 0.2 mg/kg |
| COc1cc2c(cc1OC)[C@@H](c1cc(OC)c(OC)c(OC)c1)[N@+](C)(CCCOC(=O)CCCCCCC(=O)OCCC[N@+]1(C)CCc3cc(OC)c(OC)cc3[C@H]1Cc1cc(OC)c(OC)c(OC)c1)CC2.[Cl-].[Cl-] | 8.6 min | 75 s | 0.103 mg/kg | 47 | Onset [8]: 50 s; Onset [9]: 25 s; Duration [10]: 14.6 min; Duration [11]: 16.9 min |
| COc1cc2c(cc1OC)[C@H](c1cc(OC)c(OC)c(OC)c1)[N@@+](C)(CCCOC(=O)/C=C(\Cl)C(=O)OCCC[N@+]1(C)CCc3cc(OC)c(OC)c(OC)c3[C@H]1Cc1cc(OC)c(OC)c(OC)c1)CC2.[Cl-].[Cl-] | 13.3 min | 160 s |  |  | ED95 [12]: 0.05 mg/kg |
| COc1cc2c(cc1OC)[C@H](c1cc(OC)c(OC)c(OC)c1)[N@@+](C)(CCCOC(=O)CC(F)(F)C(=O)OCCC[N@+]1(C)CCc3cc(OC)c(OC)cc3[C@H]1Cc1cc(OC)c(OC)c(OC)c1)CC2.[Cl-].[Cl-] | 7.3 min | 78 s | 0.056 mg/kg | 96 | Onset [8]: 37 s; Onset [9]: 22 s; Duration [10]: 10.3 min; Duration [11]: 13 min |
| COc1cc2c(cc1OC)[C@H](c1cc(OC)c(OC)c(OC)c1)[N@@+](C)(CCCOC(=O)C[C@H](F)C(=O)OCCC[N@+]1(C)CCc3cc(OC)c(OC)cc3[C@H]1Cc1cc(OC)c(OC)c(OC)c1)CC2.[Cl-].[Cl-] | 35 min | 80 s |  |  | ED95 [13]: 0.05 mg/kg |
